Reference: ChEMBL document CHEMBL3525963, “Tissue distribution and elimination of [14C]apixaban in rats” (Drug Metab Dispos, 2011)

How the values were obtained:
Type in all cases: ADME, organism-based
Conditions in all cases: in vivo
Rattus norvegicus [1] = experiment: Biodistribution in pregnant Sprague-Dawley rat amnion at 5 mg/kg, po administered as single dose measured after 8 hrs; design: dose 5 mg/kg, dosed compound name [14C]-apixaban, route oral
Harderian gland = experiment: Biodistribution in male Sprague-Dawley rat harderian gland at 5 mg/kg, po administered as single dose measured after 24 hrs; design: dose 5 mg/kg, dosed compound name [14C]-apixaban, route oral
Procedure, shortened: (§1)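 Fasted male SD rats (225-252 g) each received one oral gavage dose of [14C]apixaban, 5 mg/kg (100 μCi/kg), in 0.5% Tween 80/Labrafil vehicle. One rat was killed per time point, from 0.5 to 168 h. Frozen carcasses were cut into 40 µm sagittal whole-body sections and read by QWBA phosphor imaging against [14C]glucose calibrants. Results are in µg apixaban eq/g; BLQ <0.037 µg eq/g.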

Rattus norvegicus [2] = experiment: Biodistribution in male Sprague-Dawley rat salivary gland at 5 mg/kg, po administered as single dose measured after 72 hrs; design: dose 5 mg/kg, dosed compound name [14C]-apixaban, route oral; procedure, shortened: as §1
Spleen = experiment: Biodistribution in male Sprague-Dawley rat spleen at 5 mg/kg, po administered as single dose measured after 0.5 hrs; design: dose 5 mg/kg, dosed compound name [14C]-apixaban, route oral
Procedure, shortened: (§2)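 [14C]apixaban (1.0 mg/mL, 20 μCi/mL) in 0.5% Tween 80 in Labrafil, given by oral gavage at 100 μCi/kg to male rats (225-252 g) fasted overnight through 4 h post-dose. One rat per time point. Carcasses frozen in hexane/dry ice and cut into 40 µm sagittal sections. QWBA read on phosphor plates against [14C]glucose standards, reported as µg eq/g. LLOQ 0.037 µg eq/g.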

Liver [3] = experiment: Biodistribution in male Sprague-Dawley rat liver at 5 mg/kg, po administered as single dose measured after 72 hrs; design: dose 5 mg/kg, dosed compound name [14C]-apixaban, route oral; procedure, shortened: as §1
Muscle tissue [4] = experiment: Biodistribution in female Sprague-Dawley rat muscle at 5 mg/kg, po administered as single dose measured after 72 hrs; design: dose 5 mg/kg, dosed compound name [14C]-apixaban, route oral
Procedure, shortened: (§3)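 Quantitative whole-body autoradiography was run after a single 5 mg/kg (100 μCi/kg) oral gavage to fasted female or pregnant SD rats, one rat per time point. Carcasses were frozen in hexane/dry ice, and 40 µm sagittal sections were dried at −20°C for at least 48 h. Sections were exposed to a phosphor plate alongside [14C]glucose standards (0.001–6.5 µCi/g). Results are µg eq/g, with LLOQ 0.037 µg eq/g.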

Thymus [5] = experiment: Biodistribution in male Sprague-Dawley rat thymus at 5 mg/kg, po administered as single dose measured after 1 hr; design: dose 5 mg/kg, dosed compound name [14C]-apixaban, route oral
Rattus norvegicus [6] = experiment: Biodistribution in male Sprague-Dawley rat bone marrow at 5 mg/kg, po administered as single dose measured after 4 hrs; design: dose 5 mg/kg, dosed compound name [14C]-apixaban, route oral
Procedure, shortened: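 Fasted male rats, 225-252 g, received [14C]apixaban by single oral gavage at 100 μCi/kg in 0.5% Tween 80/Labrafil. One rat was killed per time point and the carcass frozen. Tissue radioactivity was quantified by QWBA (40 µm sagittal sections, phosphor plate, [14C]glucose calibration) as µg eq apixaban/g, with LLOQ 0.037 μg eq/g.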

Pancreas [7] = experiment: Biodistribution in male Sprague-Dawley rat pancreas at 5 mg/kg, po administered as single dose measured after 8 hrs; design: dose 5 mg/kg, dosed compound name [14C]-apixaban, route oral; procedure, shortened: as §2
Blood [8] = experiment: AUC (0 to t) in lactating Sprague-Dawley rat blood at 5 mg/kg, po administered as single dose; design: dose 5 mg/kg, dosed compound name [14C]-apixaban, route oral
Rattus norvegicus [9] = experiment: Biodistribution in female Sprague-Dawley rat bone marrow at 5 mg/kg, po administered as single dose measured after 72 hrs; design: dose 5 mg/kg, dosed compound name [14C]-apixaban, route oral; procedure, shortened: as §3
Heart [10] = experiment: Biodistribution in pregnant Sprague-Dawley rat heart at 5 mg/kg, po administered as single dose measured after 1 hr; design: dose 5 mg/kg, dosed compound name [14C]-apixaban, route oral
Muscle tissue [11] = experiment: Biodistribution in female Sprague-Dawley rat muscle at 5 mg/kg, po administered as single dose measured after 24 hrs; design: dose 5 mg/kg, dosed compound name [14C]-apixaban, route oral; procedure, shortened: as §3
Pancreas [12] = experiment: Biodistribution in male Sprague-Dawley rat pancreas at 5 mg/kg, po administered as single dose measured after 0.5 hrs; design: dose 5 mg/kg, dosed compound name [14C]-apixaban, route oral; procedure, shortened: as §2
Rattus norvegicus [13] = experiment: Biodistribution in female Sprague-Dawley rat kidney cortex at 5 mg/kg, po administered as single dose measured after 24 hrs; design: dose 5 mg/kg, dosed compound name [14C]-apixaban, route oral; procedure, shortened: as §3
Lung = experiment: Biodistribution in female Sprague-Dawley rat lung at 5 mg/kg, po administered as single dose measured after 72 hrs; design: dose 5 mg/kg, dosed compound name [14C]-apixaban, route oral; procedure, shortened: as §3
Liver [14] = experiment: Biodistribution in male Sprague-Dawley rat liver at 5 mg/kg, po administered as single dose measured after 8 hrs; design: dose 5 mg/kg, dosed compound name [14C]-apixaban, route oral; procedure, shortened: as §2
Pancreas [15] = experiment: Biodistribution in pregnant Sprague-Dawley rat pancreas at 5 mg/kg, po administered as single dose measured after 24 hrs; design: dose 5 mg/kg, dosed compound name [14C]-apixaban, route oral
Procedure, shortened: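 Pregnant SD rats (270-319 g) were fasted overnight and given one oral gavage of 5 mg/kg (100 μCi/kg) in 0.5% Tween 80 in Labrafil. One rat was euthanized per time point (0.5, 1, 4, 8, 24, 48 h) and the carcass frozen. 40 µm sagittal sections were phosphor-imaged against [14C]glucose standards and results reported as µg eq/g; LLOQ 0.037 µg eq/g.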

Rattus norvegicus [16] = experiment: Biodistribution in pregnant Sprague-Dawley rat kidney cortex at 5 mg/kg, po administered as single dose measured after 1 hr; design: dose 5 mg/kg, dosed compound name [14C]-apixaban, route oral
Rattus norvegicus [17] = experiment: Biodistribution in pregnant Sprague-Dawley rat bone marrow at 5 mg/kg, po administered as single dose measured after 48 hrs; design: dose 5 mg/kg, dosed compound name [14C]-apixaban, route oral
Procedure, shortened: (§4)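 Fasted pregnant SD rats (n=6, 270-319 g) each received one oral gavage dose of [14C]apixaban, 5 mg/kg (100 μCi/kg), in 0.5% Tween 80/Labrafil. One rat was killed at each of 0.5, 1, 4, 8, 24 and 48 h. Carcasses were frozen in hexane/dry ice, cut into 40 µm sagittal sections, exposed to phosphor plates and quantified against [14C]glucose standards as µg eq/g. LLOQ was 0.037 µg eq/g.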

Muscle tissue [18] = experiment: Biodistribution in pregnant Sprague-Dawley rat muscle at 5 mg/kg, po administered as single dose measured after 8 hrs; design: dose 5 mg/kg, dosed compound name [14C]-apixaban, route oral
Blood [19] = experiment: Biodistribution in male Sprague-Dawley rat blood at 5 mg/kg, po administered as single dose measured after 0.5 hrs; design: dose 5 mg/kg, dosed compound name [14C]-apixaban, route oral
Procedure, shortened: (§5)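 [¹⁴C]Apixaban given by oral gavage at 5 mg/kg (100 μCi/kg) in 0.5% Tween 80 in Labrafil (1.0 mg/mL dosing solution) to rats fasted overnight through 4 h post-dose. One rat per time point; carcass frozen in hexane/dry ice. Quantitative whole-body autoradiography used 40 µm sagittal sections and a phosphor imaging plate calibrated with [¹⁴C]glucose standards (0.001–6.5 μCi/g). Read-out in µg eq apixaban/g; LLOQ 0.037 μg eq/g.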

Heart [20] = experiment: Biodistribution in female Sprague-Dawley rat heart at 5 mg/kg, po administered as single dose measured after 24 hrs; design: dose 5 mg/kg, dosed compound name [14C]-apixaban, route oral; procedure, shortened: as §3
Rattus norvegicus [21] = experiment: Biodistribution in fetal kidney of pregnant Sprague-Dawley rat at 5 mg/kg, po administered as single dose measured after 24 hrs; design: dose 5 mg/kg, dosed compound name [14C]-apixaban, route oral; procedure, shortened: as §3
Thymus [22] = experiment: Biodistribution in female Sprague-Dawley rat thymus at 5 mg/kg, po administered as single dose measured after 8 hrs; design: dose 5 mg/kg, dosed compound name [14C]-apixaban, route oral; procedure, shortened: as §3
Blood [23] = experiment: AUC (0 to infinity) in pregnant Sprague-Dawley rat blood at 5 mg/kg, po administered as single dose; design: time infinity, dose 5 mg/kg, dosed compound name [14C]-apixaban, route oral
Adrenal gland [24] = experiment: Biodistribution in male Sprague-Dawley rat adrenal gland at 5 mg/kg, po administered as single dose measured after 0.5 hrs; design: dose 5 mg/kg, dosed compound name [14C]-apixaban, route oral; procedure, shortened: as §5
Adrenal gland [25] = experiment: Biodistribution in pregnant Sprague-Dawley rat adrenal gland at 5 mg/kg, po administered as single dose measured after 48 hrs; design: dose 5 mg/kg, dosed compound name [14C]-apixaban, route oral; procedure, shortened: as §4
[26] = Drug level in lactating Sprague-Dawley rat milk at 5 mg/kg, po administered as single dose after 1 hr; design: dose 5 mg/kg, dosed compound name [14C]-apixaban, route oral

With `COc1ccc(-n2nc(C(N)=O)c3c2C(=O)N(c2ccc(N4CCCC[14C]4=O)cc2)CC3)cc1` the Radiolabel recovery (Rattus norvegicus [1]) was 2.12 ugequiv/g, the Radiolabel recovery (Harderian gland) was “Not detected assumed BLQ” and the Radiolabel recovery (Rattus norvegicus [2]) was “Not detected assumed BLQ”. For the same compound, the Radiolabel recovery (Spleen) was 0.18 ugequiv/g, the Radiolabel recovery (Liver [3]) was “Not detected assumed BLQ” and the Radiolabel recovery (Muscle tissue [4]) was “Not detected assumed BLQ”. For the same compound, the Radiolabel recovery (Thymus [5]) was 0.46 ugequiv/g, the Radiolabel recovery (Rattus norvegicus [6]) was 0.32 ugequiv/g and the Radiolabel recovery (Pancreas [7]) was 0.12 ugequiv/g. The AUCt (Blood [8]) was 1940 ngequiv.hr/g, the Radiolabel recovery (Rattus norvegicus [9]) was “Not detected assumed BLQ” and the Radiolabel recovery (Heart [10]) was 0.93 ugequiv/g. The Radiolabel recovery (Muscle tissue [11]) was “Not detected assumed BLQ”, the Radiolabel recovery (Pancreas [12]) was 0.47 ugequiv/g and the Radiolabel recovery (Rattus norvegicus [13]) was “Not detected assumed BLQ”. For the same compound, the Radiolabel recovery (Lung) was “Not sampled as not visualised in autoradiograph”, the Radiolabel recovery (Liver [14]) was 0.39 ugequiv/g and the Radiolabel recovery (Pancreas [15]) was “Not detected assumed BLQ”. For the same compound, the Radiolabel recovery (Rattus norvegicus [16]) was 2.03 ugequiv/g, the Radiolabel recovery (Rattus norvegicus [17]) was “Not detected assumed BLQ” and the Radiolabel recovery (Muscle tissue [18]) was 0.05 ugequiv/g. The Radiolabel recovery (Blood [19]) was 0.42 ugequiv/g, the Radiolabel recovery (Heart [20]) was “Not detected assumed BLQ” and the Radiolabel recovery (Rattus norvegicus [21]) was “Not sampled as not visualised in autoradiograph”. For the same compound, the Radiolabel recovery (Thymus [22]) was 0.09 ugequiv/g, the AUC (Blood [23]) was 7200 ngequiv.hr/g and the Radiolabel recovery (Adrenal gland [24]) was 0.59 ugequiv/g. For the same compound, the Radiolabel recovery (Adrenal gland [25]) was “Not sampled as not visualised in autoradiograph” and the Radiolabel recovery [26] was 4.56 µg/mL.
